Assay results published in ChEMBL document CHEMBL4346736, “Anti-proliferative activity and structure-activity relationship of honokiol derivatives” (Bioorg Med Chem, 2019).
One block for each molecule: values may come before it.

Columns and labels:
[1] = Partition coefficient, log P of the compound; assay type: physicochemical; details: octanol/water
[2] = tested on: K562; experiment: Antiproliferative activity against human K562 cells; assay type: functional, cell-based
Procedure, shortened: (§1)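 Cells from the Institute of Cell Biology, CAS (Shanghai), grown in RPMI-1640 with 10% FBS and 100 U/mL penicillin-streptomycin at 37 °C under 5% CO2. Cells were exposed to compounds for 48 h, and viability was read by MTT (or MTS). IC50, the concentration giving 50% inhibition, was calculated by the Logit method. Data are representative of 3 independent experiments.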

[3] = tested on: HepG2; experiment: Antiproliferative activity against human HepG2 cells; assay type: functional, cell-based; procedure, shortened: as §1
[4] = tested on: HepG2; experiment: Antiproliferative activity against human HepG2 cells after 48 hrs by MTT assay; assay type: functional, cell-based; details: HepG2, 48 h; procedure, shortened: as §1
[5] = tested on: K562; experiment: Antiproliferative activity against human K562 cells after 48 hrs by MTT assay; assay type: functional, cell-based; details: K562, 48 h; procedure, shortened: as §1
[6] = tested on: A549; experiment: Antiproliferative activity against human A549 cells after 48 hrs by MTT assay; assay type: functional, cell-based; details: A549, 48 h; procedure, shortened: as §1
[7] = tested on: HCT-116; experiment: Antiproliferative activity against human HCT116 cells after 72 hrs by MTT assay; assay type: functional, cell-based; details: HCT-116, 72 h
[8] = tested on: HepG2; experiment: Antiproliferative activity against human HepG2 cells after 72 hrs by MTT assay; assay type: functional, cell-based; details: HepG2, 72 h
[9] = tested on: NCI-H1975; experiment: Antiproliferative activity against human NCI-H1975 cells after 72 hrs by MTT assay; assay type: functional, cell-based; details: NCI-H1975, 72 h
[10] = tested on: K562; experiment: Antiproliferative activity against human K562 cells by MTT assay; assay type: functional, cell-based; procedure, shortened: as §1
[11] = Antiproliferative activity against human SPCA1 cells by MTT assay; assay type: functional, cell-based
[12] = tested on: A549; experiment: Antiproliferative activity against human A549 cells by MTT assay; assay type: functional, cell-based; procedure, shortened: as §1
[13] = Selectivity index, ratio of IC50 for HUVEC to IC50 for human K562 cells; assay type: toxicity; details: HUVEC versus K562 cells, read-out: Ratio IC50
Procedure, shortened: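 K562 tumor cells and HUVEC grown in RPMI-1640 with 10% FBS and penicillin-streptomycin at 37 °C under 5% CO2. Viability was read by MTT or MTS assay, with tumor cells exposed to compounds for 48 h. IC50 values came from the Logit method across 3 independent experiments. The index is HUVEC IC50 divided by K562 IC50.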

[14] = tested on: HUVEC; experiment: Antiproliferative activity against human HUVEC cells after 48 hrs by MTT assay; assay type: cell-based; procedure, shortened: as §1

Compound: C=CCc1cc(CN2CCOCC2)c(O)c(-c2cc(CC=C)c(O)c(CN3CCOCC3)c2)c1
IC50 [2]: > 40 µM
logP [1]: 3.95
IC50 [3]: > 40 µM

Compound: CCCc1ccc(O)c(-c2ccc3c(c2)CC(C)O3)c1 (centres undefined)
IC50 [4]: 122 µM
logP [1]: 5.13
IC50 [5]: 72.9 µM
IC50 [6]: 96.1 µM

Compound: C=CCc1cc(C=O)c(OC)c(-c2ccc(OC)c(CC=C)c2)c1
logP [1]: 5.07

Compound: C=CCc1cc(/C=C(\C#N)C(=O)OCC)c(O)c(-c2ccc(O)c(CC=C)c2)c1
logP [1]: 5.44

Compound: O=Cc1ccc(O)c(-c2ccc(O)c(CC3CO3)c2)c1 (centres undefined)
IC50 [7]: > 40 µM
IC50 [8]: > 40 µM
logP [1]: 3.16
IC50 [9]: > 40 µM

Compound: C=CCc1cccc(-c2cccc(CC=C)c2O)c1O
logP [1]: 4.75

Compound: C=CCc1ccc(OCC)c(-c2ccc(O)c(CC=C)c2)c1
logP [1]: 5.66

Compound: C=CCc1cc(C2(c3ccc(O)c(CC=C)c3)CCCCC2)ccc1O
logP [1]: 6.97

Compound: CCCc1ccc(O)c(-c2ccc3oc(C)cc3c2)c1
IC50 [4]: 88.3 µM
logP [1]: 5.27
IC50 [5]: 73.9 µM
IC50 [6]: 61.9 µM

Compound: C=CCc1cc(NC(=O)C=C)c(O)c(-c2cc(CC=C)c(O)c(NC(=O)C=C)c2)c1
IC50 [4]: 19.1 µM
selectivity ratio [13]: 11.5
IC50 [14]: 57.8 µM
logP [1]: 4.3
IC50 [5]: 5.04 µM
IC50 [6]: 16.6 µM

Compound: C=CCc1cc(C(=C(Cl)Cl)c2ccc(O)c(CC=C)c2)ccc1O
logP [1]: 6.17

Compound: Oc1ccccc1-c1ccccc1O
logP [1]: 3.2

Compound: C=CCc1cc(/C=N/O)c(O)c(-c2cc(/C=N/O)c(O)c(CC=C)c2)c1
logP [1]: 5.49

Compound: C=CCc1cc(-c2cccc(CC=C)c2O)ccc1OC
logP [1]: 5.05

Compound: C=CCc1cc(O)c(O)c(-c2cc(CC=C)cc(O)c2O)c1
logP [1]: 3.76

Compound: C=CCc1cc(NC(=O)CCl)c(O)c(-c2cc(CC=C)c(O)c(NC(=O)CCl)c2)c1
IC50 [4]: 19.1 µM
logP [1]: 4.22
IC50 [5]: 21.6 µM
IC50 [6]: 29.3 µM

Compound: CCCc1ccc(O)c(-c2cc(CCC)ccc2O)c1
logP [1]: 5.76

Compound: C=CCc1cc2c(c(-c3cc(CC=C)c4c(c3)NC(=O)CO4)c1)OCC(=O)N2
IC50 [4]: 27.4 µM
selectivity ratio [13]: 11.6
IC50 [14]: 82.1 µM
logP [1]: 3.29
IC50 [5]: 7.08 µM
IC50 [6]: 37 µM

Compound: C=CCc1cc(CN2CCC(N)CC2)c(O)c(-c2cc(CC=C)c(O)c(CN3CCC(N)CC3)c2)c1
IC50 [2]: 9.1 µM
logP [1]: 2.79
IC50 [3]: 17 µM

Compound: C=CCc1ccc(OC)c(-c2cc(CC=C)ccc2OC)c1
logP [1]: 5.35

Compound: C=CCc1cc(C(c2ccc(O)c(CC=C)c2)c2ccccn2)ccc1O
logP [1]: 5.41

Compound: C=CCc1cc(-c2ccc3c(c2)OCCO3)ccc1O
logP [1]: 3.98

Compound: C=CCc1cc(-c2cc(CC=C)c(O)c([N+](=O)[O-])c2)c(O)c([N+](=O)[O-])c1
IC50 [4]: > 128 µM
logP [1]: 4.57
IC50 [5]: > 128 µM
IC50 [6]: > 128 µM

Now from value to molecule, other results behind:

logP [1]: 7.22
Compound: C=CCc1cc(/C=N\CCCCCC)c(O)c(-c2ccc(O)c(CC=C)c2)c1

logP [1]: 7.76
Compound: C=CCc1cc(/C=N/Nc2ccccc2)c(O)c(-c2ccc(O)c(CC=C)c2)c1

logP [1]: 4.27
Compound: C=CCc1ccc(O)c(-c2cc(/C=C3\SC(=O)NC3=O)c(O)c(CC=C)c2)c1

IC50 [10]: 32.6 µM
IC50 [12]: > 77.6 µM
logP [1]: 4.23
Compound: C=CCc1cc(C=O)c(O)c(-c2cc(C=O)c(O)c(CC=C)c2)c1
IC50 [11]: 31.4 µM

IC50 [10]: 54.6 µM
IC50 [12]: > 85 µM
logP [1]: 4.72
Compound: C=CCc1cc(C=O)c(O)c(-c2ccc(O)c(CC=C)c2)c1

IC50 [7]: 19.9 µM
IC50 [8]: 31.6 µM
logP [1]: 5.1
IC50 [9]: 39.8 µM
Compound: C=CCc1ccc(O)c(-c2ccc(O)c(/C=C\C)c2)c1

logP [1]: 4.48
Compound: C=CCc1cc(/C=C2\SC(=O)NC2=O)c(O)c(-c2ccc(O)c(CC=C)c2)c1

logP [1]: 3.33
Compound: C=CCc1cc(CO)c(O)c(-c2cc(CO)c(O)c(CC=C)c2)c1

logP [1]: 6.47
Compound: C=CCc1cc(/C=N\c2ccccc2)c(O)c(-c2ccc(O)c(CC=C)c2)c1

IC50 [7]: > 40 µM
IC50 [8]: > 40 µM
logP [1]: 3.7
IC50 [9]: > 40 µM
Compound: C=CCc1ccc(O)c(-c2ccc(O)c(CC(O)COC)c2)c1 (centres undefined)

logP [1]: 5.28
Compound: C=CCc1ccc(OC)c(-c2ccc(O)c(CC=C)c2)c1

logP [1]: 3.57
Compound: C=CCc1cc(/C=N/CCN)c(O)c(-c2ccc(O)c(CC=C)c2)c1

logP [1]: 5
Compound: C=CCc1cc(C=O)c(OC)c(-c2ccc(O)c(CC=C)c2)c1

logP [1]: 5.35
Compound: C=CCc1ccc(OC)c(-c2ccc(OC)c(CC=C)c2)c1

logP [1]: 4.78
Compound: C=CCc1ccc(O)c(-c2cc(CC=C)c3oncc3c2)c1

logP [1]: 5.81
Compound: C=CCc1cc(Br)c(O)c(-c2ccc(OC)c(CC=C)c2)c1
